Experimental data: ChEMBL document CHEMBL5032502, “Syntheses, Biological Evaluations, and Mechanistic Studies of Benzo[c][1,2,5]oxadiazole Derivatives as Potent PD-L1 Inhibitors with In Vivo Antitumor Activity” (J Med Chem, 2021)
The source made the active and inactive calls. The rule behind the calls is not given here.

Legend:
[1] = system: B16-F10; assay: Antitumor activity against mouse B16-F10 cells implanted in C57BL/6 mouse assessed as tumor growth inhibition at 45 mg/kg, po measured after 18 days; format: functional; settings: 432 h, time 18 day, read-out: TGI
Procedure, shortened: (§1)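 Female C57BL/6J mice, 8 weeks old, injected dorsally with 1 × 10⁶ B16-F10 cells in PBS. Daily oral gavage started the same day (day 1), in 0.5% CMC-Na vehicle. Tumour size and body weight recorded daily, volume = 0.5 × L × W². Sacrifice on day 18, tumours excised and weighed. TGI = (1 − Vt/Vv) × 100.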

[2] = system: B16-F10; assay: Antitumor activity against mouse B16-F10 cells implanted in C57BL/6 mouse assessed as tumor weight at 15 mg/kg, po measured after 18 days (reference value: 1.76 gm); format: functional; settings: time 18 day; procedure, shortened: as §1
[3] = system: MC-38; assay: Antitumor activity against mouse MC38 cells implanted in C57BL/6 mouse assessed as tumor growth inhibition at 300 mg/kg, po measured after 14 days; format: functional; settings: MC-38, po, 336 h, time 14 day, read-out: TGI
[4] = system: MC-38; assay: Antitumor activity against mouse MC38 cells xenografted in C57BL/6 mouse assessed as increase in ratio of CD8 positive T cells to CD4 positive T cells at 25 mg/kg, po by flow cytometry analysis; format: functional, organism-based
Procedure, shortened: (§2)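 Tumours taken from PD-L1-humanized mice carrying MC38-hPD-L1 tumours and dosed orally at 5 or 25 mg/kg daily. Tissue digested to single cells, red cells lysed with ACK buffer, Fc blocked. Surface stain 60 min for CD45, CD3, CD4, CD8, CD335, CD11b, Ly6G, Ly6C and F4/80, with a viability dye. Intracellular FOXP3 stain after permeabilization. Mean ± SEM, n = 7−8, one-way ANOVA.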

[5] = Cmax in Sprague-Dawley rat at 45 mg/kg, po measured upto 24 hrs by LC-MS analysis; format: ADME, organism-based; set-up: route oral, dose 45 mg/kg, time <=24; settings: in vivo
Procedure, shortened: (§3)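 Male animals fasted 12 h before dosing. Plasma levels measured by LC-MS, with the prodrug quantified as the parent acid. Mean ± SEM, n = 3.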

[6] = Oral bioavailability in C57BL/6 mouse at 10 mg/kg measured upto 24 hrs by LC-MS analysis; format: ADME, organism-based; settings: in vivo
Procedure, shortened: (§4)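 Male Sprague-Dawley rats or C57BL/6 mice fasted 12 h before dosing, given oral (po) or intravenous (iv) doses. Plasma levels measured by LC-MS. Parameters reported as mean ± SEM, n = 3.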

[7] = Tmax in C57BL/6 mouse at 2 mg/kg, iv measured upto 24 hrs by LC-MS analysis; format: ADME, organism-based; settings: in vivo; procedure, shortened: as §4
[8] = Toxicity in C57BL/6 mouse assessed as effect on BUN level at 2000 mg/kg, po observed for 30 days; format: organism-based; settings: in vivo, 720 h, time 30 day
[9] = system: MC-38; assay: Antitumor activity against mouse MC38 cells xenografted in C57BL/6 mouse assessed as increase in CD3 positive T cells at 25 mg/kg, po by flow cytometry analysis; format: functional, organism-based; procedure, shortened: as §2
[10] = AUC (0 to t) in Sprague-Dawley rat at 9 mg/kg, iv measured upto 24 hrs by LC-MS analysis; format: ADME, organism-based; set-up: route intravenous, dose 9 mg/kg, time <=24; settings: in vivo; procedure, shortened: as §3
[11] = system: MC-38; assay: Antitumor activity against mouse MC38 cells implanted in C57BL/6 mouse assessed as tumor growth inhibition at 150 mg/kg, po measured after 14 days; format: functional; settings: MC-38, po, 336 h, time 14 day, read-out: TGI
[12] = Toxicity in C57BL/6 mouse assessed as effect on AST level at 2000 mg/kg, po observed for 30 days; format: organism-based; settings: in vivo, 720 h, time 30 day
[13] = system: MC-38; assay: Antitumor activity against mouse MC38 cells implanted in C57BL/6 mouse assessed as tumor growth inhibition at 50 mg/kg, po measured after 14 days; format: functional; settings: MC-38, po, 336 h, time 14 day, read-out: TGI
[14] = Cmax in C57BL/6 mouse at 10 mg/kg, po measured upto 24 hrs by LC-MS analysis; format: ADME, organism-based; set-up: route oral, dose 10 mg/kg, time <=24; settings: in vivo; procedure, shortened: as §3
[15] = system: MC-38; assay: Antitumor activity against PD-L1 humanized mouse MC38 cells implanted in PD-L1 humanized C57BL/6 mouse assessed as tumor growth inhibition at 50 mg/kg, po measured after 30 days; format: functional; settings: MC-38, po, 720 h, time 30 day, read-out: TGI
Procedure, shortened: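 PD-L1-humanized C57BL/6 mice given 1 × 10⁶ MC38-hPD-L1(Tg)-mPDL1(KO) cells in the right flank. Once tumours reached 50 mm³, randomized into three groups: CMC-Na vehicle, 25 or 50 mg/kg by daily oral gavage for 30 days. TGI from mean tumour volume of treated versus vehicle groups. n = 6.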

[16] = AUC (0 to t) in C57BL/6 mouse at 2 mg/kg, iv measured upto 24 hrs by LC-MS analysis; format: ADME, organism-based; set-up: route intravenous, dose 2 mg/kg, time <=24; settings: in vivo; procedure, shortened: as §3
[17] = system: MC-38; assay: Antitumor activity against mouse MC38 cells xenografted in C57BL/6 mouse assessed as increase in NK cells at 25 mg/kg, po by flow cytometry analysis; format: functional, organism-based; procedure, shortened: as §2
[18] = Half life in C57BL/6 mouse at 10 mg/kg, po measured upto 24 hrs by LC-MS analysis; format: ADME, organism-based; settings: in vivo; procedure, shortened: as §3
[19] = Tmax in Sprague-Dawley rat at 9 mg/kg, iv measured upto 24 hrs by LC-MS analysis; format: ADME, organism-based; settings: in vivo; procedure, shortened: as §4
[20] = Cmax in C57BL/6 mouse at 2 mg/kg, iv measured upto 24 hrs by LC-MS analysis; format: ADME, organism-based; set-up: route intravenous, dose 2 mg/kg, time <=24; settings: in vivo; procedure, shortened: as §3
[21] = Acute toxicity in C57BL/6 mouse assessed as body weight loss at 2000 mg/kg, po observed for 30 days; format: organism-based; settings: in vivo, 720 h, time 30 day
Procedure, shortened: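 Healthy C57BL/6 mice got a single oral 2000 mg/kg dose. Mortality and body weight were then recorded over a 30-day observation period.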

[22] = Cmax in Sprague-Dawley rat at 9 mg/kg, iv measured upto 24 hrs by LC-MS analysis; format: ADME, organism-based; set-up: route intravenous, dose 9 mg/kg, time <=24; settings: in vivo; procedure, shortened: as §3
[23] = system: B16-F10; assay: Antitumor activity against mouse B16-F10 cells implanted in C57BL/6 mouse assessed as tumor weight at 45 mg/kg, po measured after 18 days (reference value: 1.76 gm); format: functional; settings: time 18 day; procedure, shortened: as §1
[24] = Clearance in Sprague-Dawley rat at 9 mg/kg, iv measured upto 24 hrs by LC-MS analysis; format: ADME, organism-based; settings: in vivo; procedure, shortened: as §3
[25] = AUC (0 to t) in C57BL/6 mouse at 10 mg/kg, po measured upto 24 hrs by LC-MS analysis; format: ADME, organism-based; set-up: route oral, dose 10 mg/kg, time <=24; settings: in vivo; procedure, shortened: as §3
[26] = Half life in Sprague-Dawley rat at 45 mg/kg, po measured upto 24 hrs by LC-MS analysis; format: ADME, organism-based; settings: in vivo; procedure, shortened: as §3

Question: With `CCOC(=O)[C@@H](CO)NCc1cc(Cl)c(OCc2cccc(-c3ccccc3)c2Br)cc1OCc1ccc2nonc2c1.Cl` as the compound, how does the inhibition in vivo at 45 mg/kg [1] read?
Answer: 70.7%

Question: What about the Activity [2] of the same compound?
Answer: 1.27 g

Question: And the inhibition in vivo at 300 mg/kg [3]?
Answer: 36.5%

Question: And the Activity [4]?
Answer: Active

Question: And the Cmax [5]?
Answer: 488 ng/mL

Question: What about the bioavailability [6] of the same compound?
Answer: 7.7%

Question: What about the Tmax [7] of the same compound?
Answer: 4.8 min

Question: What about the Activity [8] of the same compound?
Answer: Non-Toxic

Question: What about the Activity [9] of the same compound?
Answer: Active

Question: What about the AUC(0-t) at 24 h [10] of the same compound?
Answer: 6280 ng·h/mL

Question: And the inhibition in vivo at 150 mg/kg [11]?
Answer: 58.2%

Question: And the Activity [12]?
Answer: Non-Toxic

Question: And the inhibition in vivo at 50 mg/kg [13]?
Answer: 50.9%

Question: What about the Cmax [14] of the same compound?
Answer: 150 ng/mL

Question: What about the inhibition in vivo at 50 mg/kg [15] of the same compound?
Answer: 30.8%

Question: What about the AUC(0-t) at 24 h [16] of the same compound?
Answer: 1150 ng·h/mL

Question: What about the Activity [17] of the same compound?
Answer: Active

Question: And the half-life [18]?
Answer: 93 min

Question: And the Tmax [19]?
Answer: 4.8 min

Question: And the Cmax [20]?
Answer: 2820 ng/mL

Question: And the Activity [21]?
Answer: Non-Toxic

Question: And the Cmax [22]?
Answer: 13000 ng/mL

Question: And the Activity [23]?
Answer: 0.79 g

Question: And the clearance [24]?
Answer: 23.8 mL/min/kg

Question: What about the AUC(0-t) at 24 h [25] of the same compound?
Answer: 444 ng·h/mL

Question: What about the half-life [26] of the same compound?
Answer: 206 min
